Experimental data from ChEMBL document CHEMBL1153564 (Antimicrob Agents Chemother, 2008).
Values after ≈ are worked out from the molar mass of the structure shown. Active and inactive are the calls of the source. The rule behind the calls is not given here. Starred links: 1 amine or outer side, 2 acyl side, 3 side chain; linkers in the order of their positions; H or OH if unused. Positions of bridges follow the written chain, without caps; N, C: chain ends. Non-standard residues stand in square brackets, D forms with d. Residues, ends and D or L forms follow the SMILES beside them. *: point of attachment. pTerphenylCO(4''-OnC5H11) = CCCCCOc1ccc(-c2ccc(-c3ccc(C(=O)*)cc3)cc2)cc1; Orn(4R-OH,5R-OH) = O=C([C@H](C[C@@H](O)[C@@H](O)N[*:3])N[*:1])[*:2]; hTyr(3S-OH,4S-OH) = N[C@H](C(=O)O)[C@H](O)[C@@H](O)c1ccc(O)cc1; Pro(3S-OH,4S-Me) = C[C@H]1CN[C@H](C(=O)O)[C@H]1O; Hyp = O=C(O)[C@@H]1C[C@@H](O)CN1

How the values were obtained:
Candida albicans [1] = assay: Antifungal activity against Candida albicans K-1 infected in neutropenic ICR/Swiss mouse candidiasis model assessed as reduction of […] in kidney at 1.25 mg/kg, ip administered 2 hrs postinfection as single dose measured within 1 to 4 hrs post dosing by time-kill assay; assay type: functional, organism-based; parameters: dose 1.25 mg/kg
How it was run: (§1)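 Neutropenic mice given a single ip dose (1.25, 5 or 20 mg/kg) 2 h after tail-vein infection. Kidneys from 3 mice per time point collected nine times over 96 h. Homogenates serially diluted 1:10 and plated on SDA, 24 h at 35°C. Detection limit 100 CFU/ml.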

Nakaseomyces glabratus [2] = assay: Antifungal activity against Candida glabrata 5376 infected in neutropenic ICR/Swiss mouse candidiasis model assessed as reduction of […] in kidney at 5 mg/kg, ip administered 2 hrs postinfection as single dose measured within 1 to 4 hrs post dosing by time-kill assay; assay type: functional, organism-based; parameters: dose 5 mg/kg
How it was run: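 Neutropenic mice were infected i.v. and 2 h later given a single i.p. dose (1.25, 5 or 20 mg/kg). Groups of three treated and three control mice were killed at intervals over 96 h, and kidney CFU were counted on SDA (limit 100 CFU/ml). The post-antifungal effect is t − c: the time for a 1 log10 CFU/kidney increase once serum levels fall below the MIC in treated mice, minus the same time in controls.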

Nakaseomyces glabratus [3] = assay: Antifungal activity against Candida glabrata 513 infected in neutropenic ICR/Swiss mouse candidiasis model assessed as dose required to maintain […] burden of 1.83 +/- 0.54 log10CFU per kidney administered intraperitoneally every 24 hrs up to 4 days measured per 24 hrs; assay type: functional
Nakaseomyces glabratus [4] = assay: Antifungal activity against Candida glabrata 33609 infected in neutropenic ICR/Swiss mouse candidiasis model assessed as dose required to maintain […] of 1.83 +/- 0.54 log10CFU per kidney administered intraperitoneally every 24 hrs up to 4 days measured per 24 hrs; assay type: functional
Nakaseomyces glabratus [5] = assay: Antifungal activity against Candida glabrata 5592 infected in neutropenic ICR/Swiss mouse candidiasis model assessed as dose required to maintain […] of 1.83 +/- 0.54 log10CFU per kidney administered intraperitoneally every 24 hrs up to 4 days measured per 24 hrs; assay type: functional
Serum = assay: Fraction unbound in Candida glabrata 5376-infected neutropenic ICR/Swiss mouse serum at 5 mg/kg, ip administered 2 hrs postinfection as single dose; assay type: ADME, organism-based; parameters: dose 5 mg/kg, route intraperitoneal; conditions: in vivo
Candida albicans [6] = assay: Antifungal activity against Candida albicans K-1 infected in neutropenic ICR/Swiss mouse candidiasis model assessed as dose required to maintain […] of 3.90 +/- 0.15 log10CFU per kidney administered intraperitoneally every 24 hrs up to 4 days measured per 96 hrs; assay type: functional
How it was run: (§2)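 Neutropenic mice were infected iv with C. albicans K-1 2 h before therapy. Total doses of 1.25, 5, 20, 80 and 320 mg/kg/96 h were split into 1, 2, 4 or 6 ip doses (q96h, q48h, q24h, q16h), three mice per regimen. Effect is the log10 CFU/kidney relative to untreated controls at 96 h. Static and 1-log doses were taken from a Hill model fit.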

Nakaseomyces glabratus [7] = assay: Antifungal activity against Candida glabrata 570 infected in neutropenic ICR/Swiss mouse candidiasis model assessed as dose required for 1-log10 reduction in […] per kidney administered intraperitoneally every 24 hrs up to 4 days measured per 24 hrs; assay type: functional
How it was run: (§3)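 Neutropenic mouse disseminated candidiasis, with i.p. therapy starting 2 h after i.v. infection. Five total doses of 0.078–20 mg/kg/24 h were given q24h for 4 days, three mice per dose. Kidney CFU were counted at the end and compared with untreated controls. The dose giving a 1 log10 CFU/kidney reduction was derived from the sigmoid Hill dose–effect model.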

Nakaseomyces glabratus [8] = assay: Antifungal activity against Candida glabrata 5376 infected in neutropenic ICR/Swiss mouse candidiasis model assessed as dose required for 1-log10 reduction in […] per kidney administered intraperitoneally every 24 hrs up to 4 days measured per 24 hrs; assay type: functional; how it was run: as §3
Candida albicans [9] = assay: Antifungal activity against Candida albicans K-1 infected in neutropenic ICR/Swiss mouse candidiasis model assessed as dose required for 1-log10 reduction in […] per kidney administered intraperitoneally every 48 hrs up to 4 days measured per 96 hrs; assay type: functional; how it was run: as §2
Nakaseomyces glabratus [10] = assay: Antifungal activity against Candida glabrata 33609 assessed as partial growth inhibition after 24 hrs by CLSI end point method; assay type: functional; conditions: Nakaseomyces glabratus, 33609, 24 h
How it was run: (§4)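 CLSI M27-A2 broth dilution. Two end points read against the drug-free control well: partial inhibition (CLSI end point) and complete inhibition. Run in duplicate on four separate occasions; value is the mean. Drug stock in DMSO, diluted in 0.9% NaCl.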

Nakaseomyces glabratus [11] = assay: Antifungal activity against Candida glabrata 35315 assessed as partial growth inhibition after 24 hrs by CLSI end point method; assay type: functional; conditions: Nakaseomyces glabratus, 35315, 24 h
How it was run: (§5)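 Two end points were read against the drug-free control well: partial growth inhibition (the CLSI end point) and complete inhibition. Run in duplicate on four separate occasions; the value is the mean. Drug stock was made in DMSO and diluted in 0.9% NaCl.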

Nakaseomyces glabratus [12] = assay: Antifungal activity against Candida glabrata 5592 assessed as partial growth inhibition after 24 hrs by CLSI end point method; assay type: functional; conditions: Nakaseomyces glabratus, 5592, 24 h; how it was run: as §5
Nakaseomyces glabratus [13] = assay: Antifungal activity against Candida glabrata 5376 assessed as partial growth inhibition after 24 hrs by CLSI end point method; assay type: functional; conditions: Nakaseomyces glabratus, 5376, 24 h; how it was run: as §5
Candida albicans [14] = assay: Antifungal activity against Candida albicans 98-17 assessed as complete growth inhibition after 24 hrs by CLSI end point method; assay type: functional; conditions: 98-17, 24 h; how it was run: as §4
Nakaseomyces glabratus [15] = assay: Antifungal activity against Candida glabrata after 24 hrs by broth microdilution method; assay type: functional; how it was run: as §5
Nakaseomyces glabratus [16] = assay: Antifungal activity against Candida glabrata 570 infected in neutropenic ICR/Swiss mouse candidiasis model assessed as fungal count per kidney administered 2 hrs postinfection measured up to 48 hrs; assay type: functional
How it was run: (§6)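 Female ICR/Swiss mice (23–27 g) made neutropenic with cyclophosphamide s.c. (150 mg/kg day −4, 100 mg/kg day −1, 100 mg/kg day +2). Infected by tail vein with 0.1 ml inoculum (~6.1 log10 CFU/ml). Kidneys of untreated mice were homogenised and plated on SDA for 24 h at 35°C. Growth over 48 h is given as log10 CFU/kidney.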

Nakaseomyces glabratus [17] = assay: Antifungal activity against Candida glabrata 33616 infected in neutropenic ICR/Swiss mouse candidiasis model assessed as fungal count per kidney administered 2 hrs postinfection measured up to 48 hrs; assay type: functional; how it was run: as §6
Nakaseomyces glabratus [18] = assay: Antifungal activity against Candida glabrata 34341 infected in neutropenic ICR/Swiss mouse candidiasis model assessed as fungal count per kidney administered 2 hrs postinfection measured up to 48 hrs; assay type: functional; how it was run: as §6
Candida albicans [19] = assay: Antifungal activity against Candida albicans K-1 infected in neutropenic ICR/Swiss mouse candidiasis model assessed as reduction of […] in kidney at 1.25 mg/kg, ip administered 2 hrs postinfection as single dose measured after 96 hrs post dosing by time-kill assay; assay type: functional, organism-based; parameters: dose 1.25 mg/kg; how it was run: as §1
Nakaseomyces glabratus [20] = assay: Antifungal activity against Candida glabrata 5376 infected in neutropenic ICR/Swiss mouse candidiasis model assessed as reduction of […] in kidney at 1.25 mg/kg, ip administered 2 hrs postinfection as single dose measured after 96 hrs post dosing by time-kill assay; assay type: functional, organism-based; parameters: dose 1.25 mg/kg; how it was run: as §1
Nakaseomyces glabratus [21] = assay: Antifungal activity against Candida glabrata 5376 infected in neutropenic ICR/Swiss mouse candidiasis model assessed as dose required to maintain […] of 3.71 +/- 0.21 log10CFU per kidney administered intraperitoneally every 24 hrs up to 4 days measured per 96 hrs

With `CCCCCOc1ccc(-c2ccc(-c3ccc(C(=O)N[C@H]4C[C@@H](O)[C@@H](O)NC(=O)[C@@H]5[C@@H](O)[C@@H](C)CN5C(=O)[C@H]([C@@H](C)O)NC(=O)[C@H]([C@H](O)[C@@H](O)c5ccc(O)cc5)NC(=O)[C@@H]5C[C@@H](O)CN5C(=O)[C@H]([C@@H](C)O)NC4=O)cc3)cc2)cc1` [ANIDULAFUNGIN] ({pTerphenylCO(4''-OnC5H11)}-[Orn(4R-OH,5R-OH)]T[Hyp][hTyr(3S-OH,4S-OH)]T[Pro(3S-OH,4S-Me)]; lactam 1-C) the Activity (Candida albicans [1]) was “Active”, the Activity (Nakaseomyces glabratus [2]) was “Active” and the Activity (Nakaseomyces glabratus [3]) was 2.45 mg/kg. It also gave an Activity (Nakaseomyces glabratus [4]) of 2 mg/kg, an Activity (Nakaseomyces glabratus [5]) of 3.57 mg/kg and a Fu (Serum) of 1%. The Activity (Candida albicans [6]) was 5 mg/kg, the Activity (Nakaseomyces glabratus [7]) was 3.72 mg/kg and the Activity (Nakaseomyces glabratus [8]) was 7.5 mg/kg. For the same compound, the Activity (Candida albicans [9]) was 9.19 mg/kg, the MIC (Nakaseomyces glabratus [10]) was 0.03 µg/mL (≈ 0.0263 µM) and the MIC (Nakaseomyces glabratus [11]) was 0.25 µg/mL (≈ 0.219 µM). For the same compound, the MIC (Nakaseomyces glabratus [12]) was 0.06 µg/mL (≈ 0.0526 µM), the MIC (Nakaseomyces glabratus [13]) was 0.03 µg/mL (≈ 0.0263 µM) and the MIC (Candida albicans [14]) was 0.12 µg/mL (≈ 0.105 µM). It also gave an MIC90 (Nakaseomyces glabratus [15]) of 0.12 µg/mL (≈ 0.105 µM), a log10cfu (Nakaseomyces glabratus [16]) of 2.45 and a log10cfu (Nakaseomyces glabratus [17]) of 1.81. For the same compound, the log10cfu (Nakaseomyces glabratus [18]) was 1.82, the Activity (Candida albicans [19]) was “Active” and the Activity (Nakaseomyces glabratus [20]) was “Active”. It also gave an Activity (Nakaseomyces glabratus [21]) of 17.6 mg/kg.
